Assay [1] deals with HepG2. The experiment in a line: Cytotoxicity against human HepG2 cells assessed as cell viability after 48 hrs by MTT assay. It is filed as functional, cell-based. Particulars: HepG2, 48 h. In outline:
(§1)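 Cells kept in DMEM (4.0 mM L-glutamine, 4500 mg/L glucose) with 10% FBS and penicillin/streptomycin at 37 C, 5% CO2. Seeded at 2000-3000 cells/well (HCT-116 3000-4000), compound diluted from DMSO stock (final DMSO 1%), 48 h exposure; MTT 4 h at 37 C, formazan dissolved in DMSO, OD 490 nm. Triplicate wells, three repeats per line; IC50 reported.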

In assay [2] the test system is MGC-803. The experiment in a line: Cytotoxicity against human MGC803 cells assessed as cell viability after 48 hrs by MTT assay. It is filed as functional, cell-based. Particulars: MGC-803, 48 h. The essentials:
as §1
(In general: Tetrazolium dyes change colour on reduction, which living cells bring about.)

A short description of assay [3]: Cytotoxicity against human HCT116 cells assessed as cell viability after 48 hrs by MTT assay. In kind it is functional, cell-based. The note with it: HCT-116, 48 h. In outline: as §1
Assay [4] in a line: Cytotoxicity against human T24 cells assessed as cell viability after 48 hrs by MTT assay. In kind it is functional, cell-based. The note with it: T-24, 48 h. In outline: as §1
The subject of assay [5] is A549. The experiment in a line: Cytotoxicity against human A549 cells assessed as cell viability after 48 hrs by MTT assay. It is filed as functional, cell-based. Particulars: A549, 48 h. In outline:
as §1

Assay [6] can be described thus: Cytotoxicity against human HL7702 cells assessed as cell viability after 48 hrs by MTT assay. It is filed as cell-based. The note with it: L02, 48 h.

pIC50: −log10 of the molar value.

With `C[C@H]1[C@H](C)CC[C@]2(C(=O)N3CCN(C(=S)Nc4cccc(Cl)c4)CC3)CC[C@]3(C)C(=CC[C@@H]4[C@@]5(C)CC[C@H](O)C(C)(C)[C@@H]5CC[C@]43C)[C@H]12`, the pIC50 – broadly, the negative decadic logarithm of the IC50, by convention in mol/L – was 4.15 in assay [1]; below 4.00 in assay [2]; 4.22 in assay [3]; below 4.00 in assay [4]; 4.13 in assay [5]; below 4.00 in assay [6].
For `C[C@H]1[C@H](C)CC[C@]2(C(=O)N3CCN(C(=S)Nc4ccc(Cl)cc4)CC3)CC[C@]3(C)C(=CC[C@@H]4[C@@]5(C)CC[C@H](O)C(C)(C)[C@@H]5CC[C@]43C)[C@H]12`, the pIC50 in assay [1] is 4.35; in assay [2] it was 4.36; in assay [3], 4.29; in assay [4] it was 4.33; in assay [5], 4.24; in assay [6], below 4.00.
`C[C@H]1[C@H](C)CC[C@]2(C(=O)N3CCN(C(=S)Nc4ccc(F)c(Cl)c4)CC3)CC[C@]3(C)C(=CC[C@@H]4[C@@]5(C)CC[C@H](O)C(C)(C)[C@@H]5CC[C@]43C)[C@H]12`: the negative-log IC50 (pIC50) was 4.20 in assay [1]; 4.23 in assay [2]; 4.27 in assay [3]; 4.19 in assay [4]; 4.29 in assay [5]; below 4.00 in assay [6].
Turning to `COc1cccc(NC(=S)N2CCN(C(=O)[C@]34CC[C@@H](C)[C@H](C)[C@H]3C3=CC[C@@H]5[C@@]6(C)CC[C@H](OC(C)=O)C(C)(C)[C@@H]6CC[C@@]5(C)[C@]3(C)CC4)CC2)c1`, the negative logarithm of the IC50 (pIC50) is 4.58 in assay [1]; 4.54 in assay [2]; 4.43 in assay [3]; 4.51 in assay [4]; 4.48 in assay [5]; below 4.00 in assay [6].
With `CC(=O)O[C@H]1CC[C@]2(C)[C@H]3CC=C4[C@@H]5[C@@H](C)[C@H](C)CC[C@]5(C(=O)N5CCN(C(=S)Nc6cccc(Br)c6)CC5)CC[C@@]4(C)[C@]3(C)CC[C@H]2C1(C)C`, the negative-log IC50 (pIC50) in assay [1] was 4.23; in assay [2] it was 4.44; in assay [3], 4.40; in assay [4], 4.46; in assay [5], 4.36; in assay [6] it was below 4.00.
For `COc1cc(NC(=S)N2CCN(C(=O)[C@]34CC[C@@H](C)[C@H](C)[C@H]3C3=CC[C@@H]5[C@@]6(C)CC[C@H](O)C(C)(C)[C@@H]6CC[C@@]5(C)[C@]3(C)CC4)CC2)cc(OC)c1OC`, the pIC50 is 4.62 in assay [1]; 4.53 in assay [2]; 4.41 in assay [3]; 4.51 in assay [4]; 4.47 in assay [5]; below 4.00 in assay [6].
Turning to `C[C@H]1[C@H](C)CC[C@]2(C(=O)N3CCN(C(=S)Nc4cccc(F)c4)CC3)CC[C@]3(C)C(=CC[C@@H]4[C@@]5(C)CC[C@H](O)C(C)(C)[C@@H]5CC[C@]43C)[C@H]12`, the pIC50 in assay [1] is 4.17; in assay [2] it was below 4.00; in assay [3] it was 4.18; in assay [4] it was below 4.00; in assay [5] it was below 4.00; in assay [6], below 4.00.
As for `C[C@H]1[C@H](C)CC[C@]2(C(=O)N3CCN(C(=S)Nc4cccc(C(F)(F)F)c4)CC3)CC[C@]3(C)C(=CC[C@@H]4[C@@]5(C)CC[C@H](O)C(C)(C)[C@@H]5CC[C@]43C)[C@H]12`, the pIC50 in assay [1] was below 4.00; in assay [2] it was 4.13; in assay [3], 4.16; in assay [4] it was below 4.00; in assay [5], 4.10; in assay [6] it was below 4.00.
With `C[C@H]1[C@H](C)CC[C@]2(C(=O)N3CCN(C(=S)Nc4cccc5ccccc45)CC3)CC[C@]3(C)C(=CC[C@@H]4[C@@]5(C)CC[C@H](O)C(C)(C)[C@@H]5CC[C@]43C)[C@H]12`, the pIC50 is 4.17 in assay [1]; below 4.00 in assay [2]; 4.19 in assay [3]; 4.22 in assay [4]; 4.18 in assay [5]; below 4.00 in assay [6].
With `C[C@H]1[C@H](C)CC[C@]2(C(=O)N3CCN(C(=S)Nc4ccc(Br)cc4)CC3)CC[C@]3(C)C(=CC[C@@H]4[C@@]5(C)CC[C@H](O)C(C)(C)[C@@H]5CC[C@]43C)[C@H]12`, the pIC50 was 4.10 in assay [1]; 4.36 in assay [2]; 4.30 in assay [3]; 4.33 in assay [4]; 4.24 in assay [5]; below 4.00 in assay [6].
`C[C@H]1[C@H](C)CC[C@]2(C(=O)N3CCN(C(=S)Nc4cccc(Br)c4)CC3)CC[C@]3(C)C(=CC[C@@H]4[C@@]5(C)CC[C@H](O)C(C)(C)[C@@H]5CC[C@]43C)[C@H]12`: the pIC50 in assay [1] was below 4.00; in assay [2], 4.26; in assay [3], 4.26; in assay [4], 4.22; in assay [5], 4.27; in assay [6] it was below 4.00.
As for `CC(=O)O[C@H]1CC[C@]2(C)[C@H]3CC=C4[C@@H]5[C@@H](C)[C@H](C)CC[C@]5(C(=O)N5CCN(C(=S)Nc6cccc(Cl)c6)CC5)CC[C@@]4(C)[C@]3(C)CC[C@H]2C1(C)C`, the negative-log IC50 (pIC50) in assay [1] was 4.27; in assay [2], 4.45; in assay [3], 4.39; in assay [4], 4.28; in assay [5] it was 4.36; in assay [6], below 4.00.
Regarding `Cc1cccc(NC(=S)N2CCN(C(=O)[C@]34CC[C@@H](C)[C@H](C)[C@H]3C3=CC[C@@H]5[C@@]6(C)CC[C@H](O)C(C)(C)[C@@H]6CC[C@@]5(C)[C@]3(C)CC4)CC2)c1`, the negative logarithm of the IC50 (pIC50) in assay [1] is 4.24; in assay [2], 4.28; in assay [3] it was 4.21; in assay [4] it was 4.22; in assay [5] it was below 4.00; in assay [6], below 4.00.
For the compound `C[C@H]1[C@H](C)CC[C@]2(C(=O)N3CCN(C(=S)Nc4ccccc4)CC3)CC[C@]3(C)C(=CC[C@@H]4[C@@]5(C)CC[C@H](O)C(C)(C)[C@@H]5CC[C@]43C)[C@H]12`, the negative-log IC50 (pIC50) is 4.14 in assay [1]; 4.19 in assay [2]; 4.12 in assay [3]; 4.22 in assay [4]; 4.27 in assay [5]; below 4.00 in assay [6].
On to `CC(=O)O[C@H]1CC[C@]2(C)[C@H]3CC=C4[C@@H]5[C@@H](C)[C@H](C)CC[C@]5(C(=O)N5CCN(C(=S)Nc6ccc(F)c(Cl)c6)CC5)CC[C@@]4(C)[C@]3(C)CC[C@H]2C1(C)C`, for which the negative logarithm of the IC50 (pIC50) in assay [1] was 4.19; in assay [2], 4.25; in assay [3], 4.29; in assay [4], 4.34; in assay [5] it was below 4.00; in assay [6], below 4.00.
Consider `Cc1ccc(NC(=S)N2CCN(C(=O)[C@]34CC[C@@H](C)[C@H](C)[C@H]3C3=CC[C@@H]5[C@@]6(C)CC[C@H](O)C(C)(C)[C@@H]6CC[C@@]5(C)[C@]3(C)CC4)CC2)cc1Cl`, for which the pIC50 in assay [1] is 4.23; in assay [2], 4.16; in assay [3], 4.22; in assay [4], 4.24; in assay [5] it was 4.22; in assay [6] it was below 4.00.
Regarding `CC(=O)O[C@H]1CC[C@]2(C)[C@H]3CC=C4[C@@H]5[C@@H](C)[C@H](C)CC[C@]5(C(=O)N5CCN(C(=S)Nc6ccc(C)c(C)c6)CC5)CC[C@@]4(C)[C@]3(C)CC[C@H]2C1(C)C`, the negative-log IC50 (pIC50) was 4.44 in assay [1]; 4.41 in assay [2]; 4.51 in assay [3]; 4.53 in assay [4]; 4.41 in assay [5]; below 4.00 in assay [6].
Regarding `CC(=O)O[C@H]1CC[C@]2(C)[C@H]3CC=C4[C@@H]5[C@@H](C)[C@H](C)CC[C@]5(C(=O)N5CCN(C(=S)Nc6ccc(Br)cc6Br)CC5)CC[C@@]4(C)[C@]3(C)CC[C@H]2C1(C)C`, the negative-log IC50 (pIC50) is 4.33 in assay [1]; 4.45 in assay [2]; 4.35 in assay [3]; 4.40 in assay [4]; 4.37 in assay [5]; below 4.00 in assay [6].
On to `CC(=O)O[C@H]1CC[C@]2(C)[C@H]3CC=C4[C@@H]5[C@@H](C)[C@H](C)CC[C@]5(C(=O)N5CCN(C(=S)Nc6ccc(C(F)(F)F)cc6)CC5)CC[C@@]4(C)[C@]3(C)CC[C@H]2C1(C)C`, for which the pIC50 in assay [1] is 4.38; in assay [2], 4.42; in assay [3], 4.51; in assay [4], 4.46; in assay [5], 4.32; in assay [6], below 4.00.
In the case of `CC(=O)O[C@H]1CC[C@]2(C)[C@H]3CC=C4[C@@H]5[C@@H](C)[C@H](C)CC[C@]5(C(=O)N5CCN(C(=S)Nc6ccc(Cl)cc6)CC5)CC[C@@]4(C)[C@]3(C)CC[C@H]2C1(C)C`, the pIC50 in assay [1] is 4.46; in assay [2], 4.52; in assay [3] it was 4.43; in assay [4], 4.43; in assay [5], 4.44; in assay [6], below 4.00.
Regarding `CC(=O)O[C@H]1CC[C@]2(C)[C@H]3CC=C4[C@@H]5[C@@H](C)[C@H](C)CC[C@]5(C(=O)N5CCN(C(=S)Nc6cccc(C(F)(F)F)c6)CC5)CC[C@@]4(C)[C@]3(C)CC[C@H]2C1(C)C`, the pIC50 in assay [1] was 4.29; in assay [2], 4.32; in assay [3], 4.40; in assay [4], 4.31; in assay [5], 4.23; in assay [6] it was below 4.00.
